Source: ChEMBL document CHEMBL1135676, “Comparative molecular field analysis of substrates for an aryl sulfotransferase based on catalytic mechanism and protein homology modeling” (J Med Chem, 2002)

How the values were obtained:
[1] = substrate: Oc1ccc2ccccc2c1; test: not read
[2] = substrate: Oc1ccccc1; test: not read
[3] = molecular target: Aryl sulfotransferase IV (Rattus norvegicus); test: (§1) Apparent Michaelis constant (Km) against Arylsulfotransferase (AST IV)
In short: (§2)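 Recombinant rat hepatic AST IV, expressed in E. coli and purified. Each reaction held 1.0 μg enzyme, 0.2 mM PAPS, 8.3 mM 2-mercaptoethanol, varying substrate and 0.25 M potassium phosphate at pH 7.0. Mixtures were preincubated 2 min at 37 °C, started with enzyme, run 10 min at 37 °C and stopped with methanol. Substrate-dependent PAP formation was read by HPLC and corrected with substrate-free controls. kcat is in min⁻¹ and apparent Km in M.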

[4] = substrate: CC(=O)Nc1ccc(O)cc1; test: as §1
In short: as §2

[5] = substrate: CC(C)[C@H](O)c1ccccc1; test: as §1
In short: as §2

[6] = substrate: CCCCCCCCCc1ccc(O)cc1; test: as §1
In short: as §2

[7] = substrate: CCCCCCCc1ccc(CO)cc1; test: as §1
In short: as §2

[8] = substrate: CCCCCCCc1ccc(O)cc1; test: as §1
In short: as §2

[9] = substrate: CCCCCC[C@H](O)c1ccccc1; test: as §1
In short: as §2

[10] = substrate: CCCCCCc1ccc(CO)cc1; test: as §1
In short: as §2

[11] = substrate: CCCCC[C@H](O)c1ccccc1; test: as §1
In short: as §2

[12] = substrate: CCCCCc1ccc(CO)cc1; test: as §1
In short: as §2

[13] = substrate: CCCCCc1ccc(O)cc1; test: as §1
In short: as §2

[14] = substrate: CCCC[C@H](O)c1ccccc1; test: as §1
In short: as §2

[15] = substrate: CCCCc1ccc(CO)cc1; test: as §1
In short: as §2

[16] = substrate: CCCCc1ccc(O)cc1; test: as §1
In short: as §2

[17] = substrate: CCCN(O)c1ccccc1; test: as §1
In short: as §2

[18] = substrate: CCC[C@H](O)c1ccccc1; test: as §1
In short: as §2

[19] = substrate: CCCc1ccc(CO)cc1; test: as §1
In short: as §2

[20] = substrate: CCCc1ccc(O)cc1; test: as §1
In short: as §2

[21] = substrate: CCN(O)c1ccccc1; test: as §1
In short: as §2

[22] = substrate: CC[C@H](O)c1ccccc1; test: as §1
In short: as §2

[23] = substrate: CCc1ccc(O)cc1; test: as §1
In short: as §2

[24] = substrate: CN(O)c1ccccc1; test: as §1
In short: as §2

[25] = substrate: CN[C@@H](C)C(O)c1ccccc1; test: as §1
In short: as §2

[26] = substrate: CN[C@H](C)[C@H](O)c1ccccc1; test: as §1
In short: as §2

[27] = substrate: COC(=O)[C@@H](N)Cc1ccc(O)cc1; test: as §1
In short: as §2

[28] = substrate: C[C@@H](O)c1ccccc1; test: as §1
In short: as §2

[29] = substrate: C[C@H](O)c1ccccc1; test: as §1
In short: as §2

[30] = substrate: Cc1ccc(CO)cc1; test: as §1
In short: as §2

[31] = substrate: Cc1ccc(O)cc1; test: as §1
In short: as §2

[32] = substrate: O=C(CBr)Nc1ccc(O)cc1; test: as §1
In short: as §2

[33] = substrate: O=[N+]([O-])c1ccc(CO)cc1; test: as §1
In short: as §2

[34] = substrate: O=[N+]([O-])c1ccc(O)c(Cl)c1; test: as §1
In short: as §2

[35] = substrate: OC1CCCc2ccccc21; test: as §1
In short: as §2

[36] = substrate: OCc1c[nH]c2ccccc12; test: as §1
In short: as §2

[37] = substrate: OCc1ccc2ccccc2c1; test: as §1
In short: as §2

[38] = substrate: OCc1cccc2ccccc12; test: as §1
In short: as §2

[39] = substrate: OCc1ccccc1; test: as §1
In short: as §2

[40] = substrate: OCc1ccoc1; test: as §1
In short: as §2

[41] = substrate: ONc1ccc(Cl)cc1; test: as §1
In short: as §2

[42] = substrate: ONc1ccccc1; test: as §1
In short: as §2

[43] = substrate: Oc1ccc(-c2ccccc2)cc1; test: as §1
In short: as §2

[44] = substrate: [H][C@]12CC3(c4ccc(O)cc4)C[C@]([H])(C1)C[C@@]([H])(C3)C2; test: as §1
In short: as §2

B1: Sulfotransferase 1A1 (Rattus norvegicus) (protein)
chain: MEFSRPPLVHVKGIPLIKYFAETIGPLQNFTAWPDDLLISTYPKSGTTWMSEILDMIYQGGKLEKCGRAPIYARVPFLEFKCPGVPSGLETLEETPAPRLLKTHLPLSLLPQSLLDQKVKVIYIARNAKDVVVSYYNFYNMAKLHPDPGTWDSFLENFMDGEVSYGSWYQHVKEWWELRHTHPVLYLFYEDIKENPKREIKKILEFLGRSLPEETVDSIVHHTSFKKMKENCMTNYTTIPTEIMDHNVSPFMRKGTTGDWKNTFTVAQNERFDAHYAKTMTDCDFKFRCEL
Work on B1 yielded a Km [1] of 8 µM, a Vmax [1] of 1.13 µM/min and a Km [2] of 19 µM. The Vmax [2] was 0.35 µM/min, the Km [3] was 60 µM and the Vmax [3] was 0.182 µM/min. The Km [4] was 92 µM, the Vmax [4] was 0.181 µM/min and the Km [5] was 1360 µM. For the same protein, the Vmax [5] was 0.0061 µM/min, the Km [6] was 109 µM and the Vmax [6] was 0.091 µM/min. For the same protein, the Km [7] was 410 µM, the Vmax [7] was 0.133 µM/min and the Km [8] was 61 µM. For the same protein, the Vmax [8] was 0.132 µM/min, the Km [9] was 20 µM and the Vmax [9] was 0.0052 µM/min. The Km [10] was 30 µM, the Vmax [10] was 0.0967 µM/min and the Km [11] was 7 µM. It also gave a Vmax [11] of 0.0021 µM/min, a Km [12] of 20 µM and a Vmax [12] of 0.109 µM/min. It also gave a Km [13] of 9 µM, a Vmax [13] of 0.208 µM/min and a Km [14] of 10 µM. The Vmax [14] was 0.0305 µM/min, the Km [15] was 30 µM and the Vmax [15] was 0.13 µM/min. It also gave a Km [16] of 5 µM, a Vmax [16] of 0.296 µM/min and a Km [17] of 161 µM. For the same protein, the Vmax [17] was 0.0986 µM/min, the Km [18] was 360 µM and the Vmax [18] was 0.0085 µM/min. It also gave a Km [19] of 40 µM, a Vmax [19] of 0.178 µM/min and a Km [20] of 6 µM. The Vmax [20] was 0.427 µM/min, the Km [21] was 650 µM and the Vmax [21] was 0.273 µM/min. It also gave a Km [22] of 240 µM, a Vmax [22] of 0.0099 µM/min and a Km [23] of 10 µM. It also gave a Vmax [23] of 0.41 µM/min, a Km [24] of 119 µM and a Vmax [24] of 0.085 µM/min. It also gave a Km [25] of 6990 µM, a Vmax [25] of 0.0225 µM/min and a Km [26] of 11000 µM. For the same protein, the Vmax [26] was 0.0404 µM/min, the Km [27] was 4000 µM and the Vmax [27] was 0.35 µM/min. For the same protein, the Km [28] was 1730 µM, the Vmax [28] was 0.0206 µM/min and the Km [29] was 250 µM. It also gave a Vmax [29] of 0.0337 µM/min, a Km [30] of 600 µM and a Vmax [30] of 0.508 µM/min. The Km [31] was 10 µM, the Vmax [31] was 0.32 µM/min and the Km [32] was 22 µM. It also gave a Vmax [32] of 0.095 µM/min, a Km [33] of 199 µM and a Vmax [33] of 0.0206 µM/min. It also gave a Km [34] of 5 µM, a Vmax [34] of 0.028 µM/min and a Km [35] of 30 µM. It also gave a Vmax [35] of 0.0287 µM/min, a Km [36] of 29 µM and a Vmax [36] of 0.0332 µM/min. It also gave a Km [37] of 26 µM, a Vmax [37] of 0.0776 µM/min and a Km [38] of 30 µM. The Vmax [38] was 0.026 µM/min, the Km [39] was 50 µM and the Vmax [39] was 0.0305 µM/min. It also gave a Km [40] of 960 µM, a Vmax [40] of 0.0102 µM/min and a Km [41] of 26 µM. For the same protein, the Vmax [41] was 0.035 µM/min, the Km [42] was 230 µM and the Vmax [42] was 0.043 µM/min. The Km [43] was 91 µM, the Vmax [43] was 0.212 µM/min and the Km [44] was 1 µM. For the same protein, the Vmax [44] was 0.0472 µM/min.
